# Screens from PubChem BioAssay.
# KCNQ1 block: inhibitors of human KCNQ1 potassium channel. 310,000 tested, 1.3% active. B-score at 10 µM. CHO-K1 KCNQ1, FluxOR thallium flux fluorescence; active compounds read high;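 active means compounds whose thallium flux B-score, printed positive for inhibition, exceeds three library SD while starting fluorescence stays within three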;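 further: channel opened by potassium depolarization with thallium stimulus after 20 min compound exposure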
# hERG rescue: compounds protecting human hERG from proarrhythmic drug block | Q12809 | CHO-hERG, FluxOR thallium flux, dofetilide IC70 present | activation (rescue from dofetilide block), less the hit threshold, % at 10 µM | 310,000 tested, 0.51% active | AID 1511;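 active means activation above the mean of controls blocked by dofetilide plus 5 SD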;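 further: thallium influx through hERG after potassium depolarization seen as dye fluorescence rise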
# KCNK9 inh: inhibitors of human KCNK9 two-pore domain potassium channel; 310,000 tested, 1.2% active; B-score at 10 µM; HEK293 KCNK9, FluxOR thallium flux fluorescence; active compounds read low; AID 488922;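 active means ratio B-score over 3 SD below the library mean, with starting fluorescence within 5 SD of its mean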;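 further: negative B-score means less thallium flux so channel inhibition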
# Target sequence (Q9NPC2 whole entry, looked up, the tested form may be a part): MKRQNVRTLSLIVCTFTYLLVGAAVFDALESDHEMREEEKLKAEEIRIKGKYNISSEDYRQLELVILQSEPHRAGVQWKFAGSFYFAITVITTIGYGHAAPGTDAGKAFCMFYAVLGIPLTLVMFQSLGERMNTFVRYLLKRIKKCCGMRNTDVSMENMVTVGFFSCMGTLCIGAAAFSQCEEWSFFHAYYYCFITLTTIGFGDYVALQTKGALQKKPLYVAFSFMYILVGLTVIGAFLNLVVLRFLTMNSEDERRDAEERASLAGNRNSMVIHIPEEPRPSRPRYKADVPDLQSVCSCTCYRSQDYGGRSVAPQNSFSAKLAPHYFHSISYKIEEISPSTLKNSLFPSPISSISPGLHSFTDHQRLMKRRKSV
# KCNQ1 pot: human KCNQ1 channel potentiation or activation | CHO-K1 KCNQ1, thallium flux FluxOR fluorescence; active compounds read high | B-score at 10 µM | 310,000 tested, 0.35% active | AID 2648;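 active means fluorescence ratio B-score, a plate-corrected score, at least three library SD, with initial intensity B-score within 5 SD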
#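 System: Stable KCNQ1 CHO-K1 line | Incubation: 90 min dye loading and 20 min compound exposure, both at room temperature | Measure: Ratio B score | Medium: Assay buffer for compound exposure, DMSO matched across wells | Compound dosing: Single-concentration screen | Probe or stimulus: K+/Tl+ depolarizing stimulus | Measured by: Kinetic FluxOR fluorescence, 10 s baseline plus 110 s post-stimulus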
# KCNK3 block: human KCNK3 channel inhibition, primary screen. O14649. CHO-KCNK3 thallium flux, FluxOR fluorescence; active compounds read low. B-score at 10 µM. 340,000 tested, 0.84% active;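 active means B-score under library mean minus 4 SD, starting fluorescence ratio at most library mean plus 5 SD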;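 further: more negative B-score means stronger inhibition of thallium flux through KCNK3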
# Kir21 inh: blocks the mouse Kir2.1 inward-rectifier potassium channel. B-score at 10 µM. P35561. 310,000 tested, 0.85% active. HEK293-Kir2.1, FluxOR thallium flux fluorescence; active compounds read low. AID 1672;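 active means fluorescence ratio B-score at or below minus 3 SD of library scores, with starting-brightness B-score within 2 SD, cut at about -4.2 in these data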;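 further: channel flux triggered by added potassium and thallium sulfate stimulus; B-score of peak minus minimum fluorescence over baseline after thallium stimulus; more negative B-score means stronger Kir2.1 block with less thallium influx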
# KCNK9 block conf: confirmation of human KCNK9 potassium channel inhibitors | shares compounds with KCNK9 inh | HEK293 KCNK9 cells, FluxOR thallium flux fluorescence | inhibition, % at 10 µM | 4,900 tested, 43% active;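 active means thallium signal inhibited by more than 5 SD of the compound-free buffer control wells, on both duplicate plates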
# Kir2-1 spec: tests whether KCNK9 modulators also affect mouse Kir2.1; 4,900 tested, 4% active; shares compounds with KCNK9 inh; Kir2.1 cells, FluxOR thallium flux fluorescence; inhibition, % at 10 µM; AID 492993;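 active means thallium signal drop more than 5 SD beyond the mean of the no-compound control wells, seen in both duplicate plates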;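 further: signal is fluorescence rise after thallium addition divided by baseline fluorescence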
# KCNK9 uninduced: second check of KCNK9 modulator effects in non-induced HEK293 cells; AID 492997; FluxOR thallium flux; 4,900 tested, 40% active; shares compounds with KCNK9 inh; inhibition, % at 10 µM;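 active means thallium signal drop beyond 5 SD of the untreated control mean, on both duplicate plates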
# Hits are given with their value; . = inactive; / = not tested or not shown. Shown are actives, neighbours in structure and some others; about 3.7% of the full set was active somewhere.
SMILES,KCNQ1 block,hERG rescue,KCNK9 inh,KCNQ1 pot,KCNK3 block,Kir21 inh,KCNK9 block conf,Kir2-1 spec,KCNK9 uninduced
Cc1ccc(CN2CCCC(C(=O)c3cccc(C(F)(F)F)c3)C2)o1 (centres undefined),.,.,.,.,.,.,.,.,.
O=c1[nH]c(=S)n(CCC2=CCCCC2)c(O)c1/C=N/Nc1ccccc1,.,.,.,.,.,.,.,.,25%
COC(=O)c1cccc(NC(=O)N2C[C@H]3C[C@@H](C2)c2cccc(=O)n2C3)c1,.,.,.,.,.,.,/,/,/
O=C(CN1CC=C(c2ccccc2)CC1)Nc1cc(Cl)ccc1Cl,.,.,.,.,.,.,.,.,.
CC(C)n1c(=O)c(C=Nc2ccc(F)cc2)c(O)n(Cc2ccco2)c1=O,.,.,.,.,.,.,.,.,.
Cc1ccc(-n2nc(C)c3c2NC(=O)CSC3c2ccc3c(c2)OCO3)cc1 (centres undefined),.,.,-13,.,.,.,36%,.,31%
CSc1ccc(C(=O)C2CCCN(Cc3cnc(SC)nc3)C2)cc1 (centres undefined),.,.,.,.,.,.,.,.,.
Cc1nn(CC(C)C)c(Cl)c1C(=O)O,.,.,.,.,.,.,/,/,/
CN1CCC(O)(c2cccs2)C(C(=O)c2cccs2)C1 (centres undefined),.,.,.,.,.,.,/,/,/
CCC(C(=O)N1CCC2(CC1)OCCO2)c1ccccc1 (centres undefined),.,.,.,.,.,.,/,/,/
CC(CCc1ccccc1)NC(C)C(O)c1ccc(O)cc1 (centres undefined),.,.,.,.,.,.,/,/,/
CSc1ccc(C(=O)C2CCCN(Cc3cccnc3)C2)cc1 (centres undefined),.,.,.,.,.,.,/,/,/
OC(c1ccc(F)cc1)(c1ccc(F)cc1)[C@@H]1CCCN1,.,.,.,.,.,.,/,/,/
CCCC1(CC(C)C)C(=O)NC(=S)NC1=O,/,/,/,/,.,/,/,/,/
CC(CC(C)(C)N1CC1)=NO,/,/,/,/,.,/,/,/,/
Cc1ncc(CN2CCCC(C(=O)c3cccc(OC(C)C)c3)C2)s1 (centres undefined),.,.,.,.,.,.,.,.,.
COc1cccc(C(=O)C2CCCN(Cc3ccc4nsnc4c3)C2)c1 (centres undefined),.,.,.,.,.,.,.,.,.
Cc1ccsc1C(=O)C1CCCN(Cc2cc3ccccc3o2)C1 (centres undefined),.,.,.,.,.,.,.,.,.
COc1ccc(OC)c(NP(=O)(Oc2ccc(Cl)cc2)Oc2ccc(Cl)cc2)c1,.,.,-11,.,.,.,76%,.,44%
Cc1ccccc1CCNCc1cc2cccc(C)c2[nH]c1=O,.,.,.,.,.,.,/,/,/
[N-]=[N+]=NCc1cn2cccnc2n1,.,.,.,.,.,.,/,/,/
COc1cc(OC)c(OC)cc1CNC(C)C(O)c1ccccc1 (centres undefined),.,.,.,.,.,.,/,/,/
COc1ccc(OC)c(NP(=O)(Oc2ccccc2)Oc2ccccc2)c1,.,.,.,.,.,.,/,/,/
Brc1ccc(Oc2cc(Br)c(Br)cc2Br)c(Br)c1,/,/,/,/,.,/,/,/,/
CC#CP(=O)(OCC)C(O)(c1ccccc1)C(F)(F)F (centres undefined),.,.,.,.,.,.,/,/,/
SMILES,KCNQ1 block,hERG rescue,KCNK9 inh,KCNQ1 pot,KCNK3 block,Kir21 inh,KCNK9 block conf,Kir2-1 spec,KCNK9 uninduced
Cc1cccc(CN2CCCC(C(=O)c3cccc(OC(C)C)c3)C2)n1 (centres undefined),.,.,.,.,.,.,.,.,.
OC(CN1CC=C(c2ccccc2)CC1)c1ccccc1 (centres undefined),.,.,.,.,.,.,/,/,/
Cc1ccc(-c2cc(-c3ccc(C)cc3)[n+](-c3ccc(C(=O)O)cc3)c(-c3ccc(C)cc3)c2)cc1,.,.,.,.,.,.,/,/,/
CCOP(=S)(OCC)SCCSCC,/,/,/,/,.,/,/,/,/
CCCCC/C(=N/O)c1c(C)[nH]c2ccccc12,.,.,.,.,.,.,/,/,/
CC(=NCCN1CCCCC1)c1c(O)n(-c2ccccc2)c(=O)[nH]c1=O,.,.,.,.,.,.,.,.,.
Cc1ccsc1C(=O)C1CCCN(Cc2cccc(-n3cccn3)c2)C1 (centres undefined),.,.,.,.,.,.,.,.,.
COc1ccc(C(=O)C2CCCN(Cc3ccc(F)cc3F)C2)cc1F (centres undefined),.,.,.,.,.,.,.,.,.
CN1C2c3ccccc3C3C4c5ccccc5C(C31)C(C2[N+](=O)[O-])N4C (centres undefined),.,.,.,.,.,.,/,/,/
Cc1ccc(CN2CCCC(C(=O)c3sccc3C)C2)o1 (centres undefined),.,.,.,.,.,.,.,.,.
COC(=O)C1=C(c2ccc(-c3ccccc3)c(F)c2)C[C@@H]2CC[C@H]1N2C(=O)NCCOc1ccccc1,/,/,/,/,.,/,/,/,/
NC(N)=N/N=C/c1ccc(N2CCOCC2)cc1,.,.,.,.,.,.,/,/,/
Cc1ccc(C[n+]2c(-c3ccc(C)cc3)cc(-c3ccc(C)cc3)cc2-c2ccc(C)cc2)cc1,.,.,-13,34,-8.7,-14,61%,81%,38%
C=C(C)[C@@]12OC3(c4ccccc4)O[C@@H]1C1[C@@H]4O[C@]4(CO)[C@@H](O)[C@]4(O)C(=O)C(C)=C[C@H]4[C@@]1(O3)[C@H](C)[C@H]2OC(=O)/C=C/C=C/c1ccccc1 (some centres undefined),.,.,.,.,.,.,/,/,/
CCCNC(=O)N1[C@H]2CC[C@@H]1C(C(=O)OC)=C(c1ccc(OC(F)(F)F)cc1)C2,/,/,/,/,.,/,/,/,/
CN1C(=O)C(=Cc2ccc(N3CCCCCC3)o2)C(=O)N(C)C1=S,/,/,/,/,.,/,/,/,/
COC(=O)C1=C(c2c(C)noc2C)C[C@@H]2CC[C@H]1N2C(=O)NCCO,/,/,/,/,.,/,/,/,/
CCCCSC1=NN1c1nc(N)nc(C)c1CC,.,.,.,.,.,.,/,/,/
C=Cc1ccc(Cn2c(C(=O)O)c(C=O)c3ccccc32)cc1,.,.,.,.,.,.,/,/,/
COc1cccc(C(=O)C2CCCN(Cc3ccc(F)cc3)C2)c1 (centres undefined),.,.,.,.,.,.,.,.,.
O=c1c2ccccc2nc(Cc2cccc([N+](=O)[O-])c2)n1-c1ccc(O)cc1,.,.,.,.,.,.,/,/,/
FC(F)(F)c1cccc(C2NCc3ccccc3-n3cccc32)c1 (centres undefined),.,.,.,.,.,.,/,/,/
